Screens from PubChem BioAssay.
HUVEC inhibit: blocks proliferation of human endothelial cells | HUVEC proliferation, CellTiter-Glo luminescence, 72 h; active compounds read low | viability, % at 10 µM (by protocol) | 86,000 compounds, 1.1% hits;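 active means viability at or below 30%; inactive means viability above 30%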
HCT116 bCat-KO: beta-catenin-lacking colon tumor cell growth suppression; HCT116 beta-catenin knockout viability, CellTiter-Glo, 60 h; active compounds read low; viability, % at 10 µM; 140,000 compounds, 1.5% hits;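 active means viability at or under a set limit, the compound median less 4 SD, cut at about 6% in these data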
Lung fibro prol: blocks proliferation of human lung fibroblasts; LL 47 human lung fibroblast viability, ATP luminescence; active compounds read low; viability, % at 10 µM; 85,000 compounds, 1.1% hits; AID 719;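 active means viability at or below 50% in the single dose screen; inactive means viability above 50%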;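 further: compound exposure lasted 72 h before the ATP readout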
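Assay system: human lung fibroblast line LL 47, low passage. Input: 1,150 fibroblasts seeded per well. Times: overnight cell rest, 72 h compound treatment at 37 °C. Evaluation: % viability of median cell-only signal. Technique: luminescent ATP detection, CellTiter-Glo. Control set: cell-only wells, no compound.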
H69AR inhibit: blocks growth of human H69AR lung tumor cells; H69AR lung tumor viability, ATP luminescence, 72 h; active compounds read low; viability, % at 10 µM; 85,000 compounds, 6% hits;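 active means viability at or below 40%; inactive means viability above 40%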;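 further: multidrug resistant small cell line overexpressing MRP-1 efflux transporter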
HCT116 PTEN-null: suppresses growth of cells with PTEN deletion; HCT116 PTEN-null viability, CellTiter-Glo, 60 h; active compounds read low; viability, % at 10 µM; 140,000 compounds, 1.2% hits; AID 827;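 active means viability at or below a set limit, 4 SD under the median of all tested compounds, cut at about 3.7% in these data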;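 further: PTEN knockout HCT116 line with beta catenin targeted HCT116 as companion control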
Hits are given with their value; i = inactive; nt = no result shown. This is one part of a sample in which hits are shown more often than they occur.

SMILES	HUVEC inhibit	HCT116 bCat-KO	Lung fibro prol	H69AR inhibit	HCT116 PTEN-null
COC(=O)CSC1=C(C#N)C(c2cccc(F)c2)CC(=O)N1 (stereo not drawn)	i	i	i	28	i
Cc1ccc(CNc2ccc3c(c2)OCO3)c(C)c1	i	i	i	30	i
CC/C(=C\C1CCCCC1)C(NP(=O)(c1ccccc1)c1ccccc1)c1ccccc1 (stereo not drawn)	nt	5.6	nt	nt	i
O=C(Cc1ccc(Cl)cc1)NN1C(=O)c2ccccc2C1=O	nt	i	nt	nt	i
COC(=O)C1=C(SC)N(c2ccccc2)C(c2ccccc2)CC1=O (stereo not drawn)	nt	i	nt	nt	i
Cc1ccc(-c2nnc(SCC(=O)Nc3sc(C)c(C)c3C#N)n2C)cc1	i	i	i	i	i
O=C(NN1C(=O)C2C3CCC(O3)C2C1=O)c1ccco1 (stereo not drawn)	nt	i	nt	nt	i
O=C(COC(=O)c1cc(=O)c2ccccc2o1)Nc1ccc2ccccc2c1	nt	i	nt	nt	i
CCOc1ccc(C2Nc3ccc4ccccc4c3-c3c2c(=O)oc2ccccc32)cc1 (stereo not drawn)	nt	2.7	nt	nt	i
CCOC(=O)c1ccc(Nc2ccc(-c3ccc(OC)c(OC)c3)nn2)cc1	i	i	i	32	i
COc1ccc(-c2nn(-c3ccccc3)cc2C(=O)Nc2nccs2)cc1	i	i	i	22.6	i
Cc1nc2nc(C)c(CCC(=O)NC(C)c3ccc4c(c3)OCCO4)c(C)n2n1 (stereo not drawn)	i	i	i	i	i
Cc1ccc(NC(=O)NC2=N/C(=C(/C#N)C(=O)N3CCCC3)c3ccccc32)cc1	i	nt	i	37	nt
CCOc1cc(/C=N/NC(=O)C(=O)NC)cc(Br)c1O	nt	i	nt	nt	i
COc1cccc(C2CC(c3ccccc3OC)n3ncnc3N2)c1 (stereo not drawn)	i	i	i	31.3	i
O=C(/C=C/c1cccc([N+](=O)[O-])c1)NC(=S)Nc1cccc(NC(=O)c2ccccc2Cl)c1	nt	i	nt	nt	2.8
Clc1ccccc1-c1nc2ccccc2c2nc3ccccc3n12	nt	i	nt	nt	i
Cc1cccc(S(=O)(=O)c2c(N)n(/N=C/c3ccco3)c3nc4ccccc4nc23)c1	i	i	i	i	i
CCCn1c(=O)c(C(=O)Nc2cnccn2)c(O)c2ccccc21	i	nt	i	i	nt
N#C/C(=C/c1ccc(Br)o1)C(N)=O	i	i	i	33	i
COc1ccc2cc(C)c3nnc(SCC(=O)Nc4nc(-c5ccc(F)cc5)cs4)n3c2c1	nt	2.7	nt	nt	2.0
O=C(CSC(=S)N1CCOCC1)Nc1nc(=O)c2ccccc2s1	nt	i	nt	nt	i
O=C(NCc1ccc2c(c1)OCO2)C1CCC(CNS(=O)(=O)c2cccc3nsnc23)CC1 (stereo not drawn)	i	i	44.0	i	i
CCn1ncc(/C=N/NC(=O)c2cc(Cl)ccc2OC)c1C	nt	i	nt	nt	i
O=C(N/N=C/c1ccc(Cl)cc1)c1sccc1OCc1ccc(F)cc1	nt	6.0	nt	nt	i
SMILES	HUVEC inhibit	HCT116 bCat-KO	Lung fibro prol	H69AR inhibit	HCT116 PTEN-null
CCOC(=O)/C=C/C(=O)Nc1cccc([N+](=O)[O-])c1	nt	i	nt	nt	i
O=C(Nc1ccccc1)N1CCc2scc[n+]2-c2ccccc21	nt	i	nt	nt	i
COc1cc(SC#N)ccc1N=Cc1c(C)[nH]n(-c2ccc(Cl)cc2)c1=O	nt	i	nt	nt	i
CCNC(=S)N/N=C/c1sc(N2CCCCC2)nc1-c1cccs1	nt	i	nt	nt	i
O=C(OCC1OC(n2cnc3c(N(C(=O)c4ccccc4)C(=O)c4ccccc4)ncnc32)C(O)C1F)c1ccccc1 (stereo not drawn)	i	i	i	2.7	i
COc1ccc(OC)c(N2C(N)=C(C#N)C(c3ccc(OC)c(O)c3)C3=C2CC(C)(C)CC3=O)c1 (stereo not drawn)	i	nt	i	15.6	nt
CCCCNC(=O)c1ccc2c(c1)ncn2C1CCCC1	i	i	i	32.7	i
COCCNC(=O)CCSc1nc(-c2ccc(OC)cc2)cc(C(F)(F)F)n1	i	i	i	i	i
Cc1oc(-c2cccc(Cl)c2)nc1CN1CCCC(C(=O)NCc2ccco2)C1 (stereo not drawn)	i	i	i	i	i
CCCC(CCC)=NNC(=O)CN(Cc1ccccc1)S(=O)(=O)c1ccccc1	nt	i	nt	nt	i
O=C(COc1ccc(S(=O)(=O)N2CCOCC2)cc1)Nc1ccccc1C(F)(F)F	i	i	i	i	i
